Assay results as given in ChEMBL document CHEMBL4513216, “Probing the Open Global Health Chemical Diversity Library for Multistage-Active Starting Points for Next-Generation Antimalarials” (ACS Infect Dis, 2020).

Experiment: Toxicity liver stage against HepG2, at 10uM
Format: cell-based
Set-up: test concentration 10 uM, cell line HepG2-A16-CD81EGFP
Conditions: human, HepG2-A16-CD81EGFP cells; read-out: INHIBITION
Summary of the method: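 Uninfected HepG2-A16-CD81EGFP cells, 3 × 10^3 per well, 1536-well, plated on prespotted compound at 10 μM final, parasite-free screening media added to match infected plates; puromycin 10 μM positive, DMSO 0.5% negative; run in parallel with 48 h PbLuc assay at 37 °C, 5% CO2; viability by CellTiter-Glo luminescence, normalized to controls.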

Structure (SMILES) | cytotoxicity at 10 µM [%]
O=S(=O)(Cc1ccc(F)cc1)N1CCN(CC(O)C2CC2)CC1 (configuration not stated) | 4.77
O=C1CC(NS(=O)(=O)c2ccc(F)c(Cl)c2)CN1 (configuration not stated) | 6.32
Cn1nc(CNC(=O)c2ccc3nsnc3c2)c2c1CCOC2 | 6.53
OCc1cnc(Nc2ccccc2)nc1 | 11.3
FC1(F)CCNCC12CCN(c1ncccn1)C2 (configuration not stated) | 6.65
CC(C)(C)c1noc(-c2ccnc(-n3cnc(C(=O)O)c3)c2)n1 | 5.41
CCOC(=O)N1CCN(C(=O)c2snnc2-c2ccccc2)CC1 | 0.847
CNC(=O)c1cc2c(nc1NCC(C)C)CCN(S(=O)(=O)C1CC1)CC2 | -4.88
CCCn1nccc1C(=O)Nc1ncc(C)s1 | 8.05
Cc1nn(C)c(C)c1CN(C)c1nc(C2CC2)nc2c(C)nn(C)c12 | 3.98
Cc1cn[nH]c1C1COCCN1C(=O)c1ccc2c(c1)CCCC2 (configuration not stated) | -0.21
Cc1cc(N2CCCC(O)(CN(C)C(=O)CCN)C2)c2cnccc2n1 (configuration not stated) | -1.49
Cn1cc(C2=NOC(C(=O)NC3(c4ccccc4)CCCC3)C2)cn1 (configuration not stated) | -0.34
Cc1cc(O)cc(C2CCCN2C(=O)c2ccn(C)n2)n1 (configuration not stated) | -2.82
Fc1cccc(CN2CCC(c3noc(-c4ccccn4)n3)CC2)c1F | -12.8
Cc1cnc(C2(C)CCN(Cc3cscn3)CC2)s1 | -22.5
Cc1nn(C)c(C)c1-c1cnc(C2CCCN(S(C)(=O)=O)C2)cn1 (configuration not stated) | -11.3
CN(C)C(=O)C1CCc2nnc(C(C)(C)C)n21 (configuration not stated) | 3.13
O=C(NC(CC(F)(F)F)c1ccc(Cl)cc1)c1nc(=O)[nH][nH]1 (configuration not stated) | -5.11
CC(C#N)CN(C)C(=O)CCNC(=O)C(C)(C)C (configuration not stated) | 0.843
C=C(C)Cn1cc(C(N)=O)nc1C1CC1 | 14.5

Structure (SMILES) | cytotoxicity at 10 µM [%]
CCC1COCCN1C(=O)CNC(=O)c1ccc2c(c1)CCC2 (configuration not stated) | 8.08
CCN(CC)CCCC(C)NC(=O)c1cccnc1-n1cccn1 (configuration not stated) | -0.595
Cc1nnc2n1CCN(CC(=O)NC(C)c1cc3ccccc3o1)C2 (configuration not stated) | -9.79
O=C(NCc1ccccc1Cn1ccnc1)N1CCSCC1 | 3.9
CC(C)N1CCCC(N2CCOC3(CCCC3)C2)C1=O (configuration not stated) | -7.33
O=C(c1cnn(-c2ccccc2)c1)N1CCN(c2cnccn2)CC1 | 5.37
CC(C)C(=O)Nc1cc(C(C)(C)C)nn1-c1ccccn1 | -4.1
Cc1nn(C)c(C)c1NC(=O)CN1CCCC1c1noc(C(C)C)n1 (configuration not stated) | -1.08
CC(=O)N1CCCC1c1cccc(C)c1C (configuration not stated) | 10.8
CN(Cc1ncnn1C)c1ccnc(Cc2ccccc2)n1 | -1.92
CCc1cccc(NC(=O)CNc2ccccc2OCCC(=O)OC)c1 | 7.53
CS(=O)(=O)CCCC(=O)N1CCN(CC2CC2)c2ccccc21 | -3.2
COc1ccccc1C(C)CC(=O)N1CCCS1(=O)=O (configuration not stated) | -11.6
CCC(CC)CS(=O)(=O)NC(=O)C1CCCC1 | -13.3
COc1ccc2c(ccn2CC(=O)N2CCCC2Cn2cccn2)c1 (configuration not stated) | -0.429
COc1ccccc1C(C)Nc1ncc(C(N)=O)cc1Cl (configuration not stated) | 8.74
COc1ccc(NC(=O)N2CCN(c3ncccn3)CC2)cn1 | 1
CN(Cc1cnn(C)c1)C(=O)Cn1c(CS(C)(=O)=O)nc2ccccc21 | 1.05
O=C(c1cscn1)N1CCc2ncnc(-c3ccncc3)c2CC1 | -4.71
CN(C)C(=O)c1ccc(-c2cccc3c2CCNC3)o1 | -0.537
Cc1nc(C(C)C)sc1C(=O)N1CCN(C2CN3CCC2CC3)CC1 (configuration not stated) | 3.79

Structure (SMILES) | cytotoxicity at 10 µM [%]
CC(C)=CCN1CCN(C(=O)c2cc(C)n[nH]2)[C@H]2CS(=O)(=O)C[C@H]21 | -6.9
NC(=O)c1ccc(-c2nc3c(c(=O)[nH]2)CCNC3)cc1 | 1.37
CC(C)Oc1ccc(CN2CCN3CCN(C)CC3C2)cc1CO (configuration not stated) | -3.42
CNCCCNC1CCN(c2ccc(-n3ccnc3)cc2)CC1 | -3.03
CCn1c(C2CCCNC2)nn(CCn2cncn2)c1=O (configuration not stated) | -18.1
Cc1c[nH]c(CN2CCN(C)C3(CCC(=O)N(CC4CC4)CC3)C2)n1 (configuration not stated) | -5.54
COC[C@H]1CCC[C@H]1Nc1ncnc2c1CCNCC2 | -11.2
CCOc1ccc(C(=O)N2Cc3cnc(CC)nc3C2)o1 | 3.34
CSCCC(=O)N1CCC(c2nccn2Cc2cscn2)CC1 | 1.41
Cc1ccc(C(C(=O)NCCc2nc(C)cc(C)n2)N(C)C)cc1 (configuration not stated) | -1.3
CSCCC1CC(=O)Nc2cc(O)c(C)cc21 (configuration not stated) | 1.97
CC(C)=CCN1CCN(C(=O)c2cc(C(C)C)no2)[C@H]2CS(=O)(=O)C[C@H]21 | -7.86
CC(C1CCN(Cc2ccc(N(C)C)nc2)CC1)N(C)C (configuration not stated) | -1.75
C/C=C(\C)CN1C[C@H](NC(=O)c2cnc(O)cn2)C[C@H]1C(=O)NCC | 7.31
CN1CCCN(C[C@@H]2CN(C(=O)CC3CCC3)C[C@@H]2CO)CC1 | -9.11
Cc1cc2nc(C(C)C)cc(N[C@H](C(N)=O)C(C)C)n2n1 | -1.66
Cc1cc(C)n(CC2CCCN2C(=O)c2cn[nH]c2C)n1 (configuration not stated) | -11.6
CC(=O)N(Cc1ncc(C(C)C)o1)C1CCN(CCC#N)C1 (configuration not stated) | -6.39
C1CC(c2nnc(CN3CCCC3c3noc(C4CC4)n3)o2)C1 (configuration not stated) | -7.77
O=C(NCc1csc(Br)c1)N1CCOCC1 | -7.45
Cc1noc(C2CCN(C(=O)CCc3ccccn3)CC2)n1 | -3.25

Structure (SMILES) | cytotoxicity at 10 µM [%]
Cc1ccc(-c2cc(C(=O)NCCN3CCCS3(=O)=O)[nH]n2)o1 | -7.98
Cc1cccnc1NC(=O)N(CCO)Cc1ccsc1 | -11.3
COC(=O)c1cc(C(=O)N2CCCCCC2)n(-c2ccccc2)n1 | -5.33
OC(CN1CCN(Cc2nnc(C3CC3)o2)CC1)c1ccccc1 (configuration not stated) | -6.82
Fc1cccc(-n2ccc(CN3CCCCC3Cn3cncn3)n2)c1 (configuration not stated) | -3.81
Cc1cc(C)n(CC2CCCN2CC(=O)NC2CCOCC2)n1 (configuration not stated) | -5.23
CC(NCc1ccc(OCC(N)=O)cc1)c1ccc(Cl)c(Cl)c1 (configuration not stated) | -5.25
Cc1cncc(C(=O)N2C[C@@H]3CN(S(C)(=O)=O)CCO[C@@H]3C2)c1 | -4.87
c1ccc(CN2CCC3(CC2)CN(c2ccccn2)CCO3)nc1 | -6.38
O=C(O)[C@]12CCCN(Cc3cccs3)C[C@H]1CN(c1ncccn1)C2 | 7.58
CN1CCC2(COCc3cnc(-c4ccccc4)nc32)C1 (configuration not stated) | -1.5
CCn1ncc2c1C(COC)CN(c1ncc(F)cn1)C2 (configuration not stated) | 14.6
O=C(C1CN(CC2CC2)CC12CCOCC2)N1CCOCC1 (configuration not stated) | 6.07
CCC(=O)N1CCC2(CCN(Cc3cccc(F)c3)CC2)CC1 | -4.82
CN1CCN(C(=O)[C@H]2C[C@H]3[C@H](CCN3Cc3cccs3)O2)CC1 | -7.64
O=C(CCc1cccnc1)N1CCC2(CCN(CC3CCCC3)C2)C1 (configuration not stated) | 3.82
CC(=O)N1C[C@H]2CC[C@@H](C1)N(S(=O)(=O)c1ccccc1Cl)C2 | -4
CS(=O)(=O)N1C[C@H]2CC[C@@H](C1)N(CCC(=O)NCc1ccccc1F)C2 | -11
CC(C)CNC(=O)N1C[C@@H]2C[C@H](C(=O)NCc3ccccc3)[C@H](C1)O2 | -0.924
